Type in all cases: functional
The subject of assay [1] is Helicobacter pylori. Put plainly: Minimal inhibitory concentration against 17 strains of Helicobacter pylori. Put shortly: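 Agar dilution against 16 clinical isolates plus reference strain NCTC 11637 (four metronidazole-resistant). Twofold serial dilutions in Columbia agar with 10% horse serum and 0.25% yeast extract, 128 to 0.0039 µg/mL, plates made fresh. Inoculum: 72 h growth suspended in Wilkins Chalgren broth at 0.5 McFarland, 5 µL multipoint spots; 37 °C, 72 h, microaerobic (10% CO2).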

For assay [2], the system named is Helicobacter pylori. The assay can be described thus: Minimal inhibitory concentration against metronidazole resistant Helicobacter pylori 20 strain. The essentials: (§1)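 Agar dilution. Columbia agar with 10% horse serum and 0.25% yeast extract holds serial twofold dilutions of compound, 128 to 0.0039 µg/mL, and plates are made on the day of use. Inoculum is 72 h growth suspended in Wilkins Chalgren broth to 0.5 McFarland, applied as 5 µL by multipoint inoculator. Plates are incubated 72 h at 37 °C, microaerobic (10% CO2).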

For assay [3], the system named is Helicobacter pylori. The assay can be described thus: Minimal inhibitory concentration against metronidazole resistant Helicobacter pylori 8 strain. The essentials: as §1
Assay [4] concerns Helicobacter pylori. Put plainly: Minimal inhibitory concentration against metronidazole resistant Helicobacter pylori 19 strain. The essentials: as §1
Assay [5] has as its system Helicobacter pylori. Put plainly: Minimal inhibitory concentration against metronidazole resistant Helicobacter pylori NCTC 11637 strain. Put shortly:
as §1

≈ marks a conversion by molar mass, not a printed value.

In general, MIC50 refers to an inhibitory concentration at the 50% level, which refers to growth in some studies and to a panel of isolates in others. What is called MIC90 is an inhibitory concentration at the 90% level, which refers to growth in some studies and to a panel of isolates in others. Low readings indicate greater potency, high ones weaker potency. The MIC is the least concentration at which growth counts as inhibited. The low end stands for greater potency, the high end for weaker potency.

Regarding `COc1ccccc1C1CC(c2ccc(O)cc2)=NN1C(C)=O` (configuration not stated), in the assay on Helicobacter pylori [1], the MIC50 was 8 µg/mL (≈ 25.8 µM) and the MIC90 amounted to 16 µg/mL (≈ 51.6 µM).
The like results for `CC(=O)N1N=C(c2c(O)cccc2O)CC1c1ccc(C)cc1` (configuration not stated) were, in that order, 32 µg/mL (≈ 103 µM) and 128 µg/mL (≈ 412 µM).
For `CC(=O)N1N=C(c2ccccc2)CC1c1ccc(Cl)cc1` (configuration not stated), in the assay on Helicobacter pylori [1], the MIC50 worked out at 4 µg/mL (≈ 13.4 µM) and the MIC90 turned out to be 8 µg/mL (≈ 26.8 µM).
Regarding `Cc1ncc([N+](=O)[O-])n1CCO` [METRONIDAZOLE], the MIC in the assay on Helicobacter pylori [2], with Helicobacter pylori [3], with Helicobacter pylori [4] and in the assay with Helicobacter pylori [5] was 64 µg/mL (≈ 374 µM) in each case. Further, in the assay on Helicobacter pylori [1], the MIC50 was 0.5 µg/mL (≈ 2.92 µM). The molecule also showed an MIC90 against Helicobacter pylori [1] of 64 µg/mL (≈ 374 µM).

The values above are taken from ChEMBL document CHEMBL1144276, “Synthesis and in vitro selective anti-Helicobacter pylori activity of pyrazoline derivatives” (2005).
